# MrgX1 allo act: allosterically activates human MrgX1 receptor signaling; Q96LB2; MrgX1-HEK293, Fluo-4 calcium flux, FDSS; stronger effect = higher value; B-score at 10 µM; 310,000 compounds, 0.63% hits; AID 588675;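 active = plate-corrected calcium response at least 3 library SD above typical, normal starting fluorescence, not activating the receptor alone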;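 also: compound read alongside a low EC10 to EC30 dose of BAM8-22 agonist; peak minus trough fluorescence over baseline measured at the second addition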
# Target sequence (Q96LB2 whole entry, looked up): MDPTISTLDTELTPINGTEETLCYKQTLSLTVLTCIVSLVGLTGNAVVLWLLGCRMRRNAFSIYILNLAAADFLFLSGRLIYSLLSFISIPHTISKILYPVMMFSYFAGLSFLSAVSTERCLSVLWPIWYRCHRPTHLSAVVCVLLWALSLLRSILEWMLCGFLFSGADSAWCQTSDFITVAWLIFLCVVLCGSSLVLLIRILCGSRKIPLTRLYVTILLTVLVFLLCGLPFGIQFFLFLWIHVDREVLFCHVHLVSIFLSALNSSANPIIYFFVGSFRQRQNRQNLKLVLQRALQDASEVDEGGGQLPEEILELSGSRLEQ
# RGS4 inh: inhibitors of human RGS4 | HEK293 M3R/RGS4 inducible, Fluo-4 calcium flux; stronger effect = higher value; triggered by carbachol at its EC20 | AID 463165 | B-score at 10 µM | 310,000 compounds, 0.45% hits | P49798;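 active = B-score, a plate-corrected calcium signal, over three deviations above library mean, with baseline fluorescence within five deviations of library mean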;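 also: RGS4 expression induced by doxycycline in cells with stable M3 receptor; B-score is computed from the integrated fluorescence ratio over baseline after carbachol; higher B-score means a larger calcium signal and so more RGS4 inhibition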
# MrgX1 antagonist: human MrgX1 receptor antagonism, primary screen; Q96LB2; MRGX1-HEK293 calcium flux, Fluo-4, BAM8-22 antagonism; stronger effect = lower value; B-score at 10 µM; 310,000 compounds, 1.3% hits;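 active = calcium-response B-score plate-corrected more than 3 library SD below zero, starting fluorescence within 5 deviations, no agonist response on first addition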;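 also: peak minus trough fluorescence over baseline after final BAM8-22 challenge near maximal dose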
# Cl transport mod: modulators of human KCC2 chloride dependent transport. Q9H2X9. KCC2 cells, thallium flux FluoZin-2 fluorescence. B-score of Tl+ flux slope (higher = more flux/activation; lower = inhibition) at 10 µM. 190,000 compounds, 2.2% hits;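 active = thallium flux slope and its plate-corrected score both differing from the plate sample mean at a set confidence after two filtering rounds, in either direction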;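 also: slope of fluorescence scaled to starting intensity during 10 to 20 s after thallium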
# MrgX1 agonist: agonists of human MrgX1 receptor; Q96LB2; MrgX1-HEK293 cells, Fluo-4 calcium fluorescence, agonist mode; stronger effect = higher value; B-score at 10 µM; 310,000 compounds, 0.44% hits;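 active = calcium response B-score plate-corrected fluorescence ratio at least 3 library SD, with starting fluorescence B-score inside 5 SD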
#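 System – MrgX1-expressing HEK293 cells · Incubation – cells plated overnight, dye loaded 0.5 h 37 °C, 0.5 h room temperature · Technique – kinetic Fluo-4 NW fluorescence of intracellular calcium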
# RGS4 act: RGS4 potentiation or activation; HEK293 M3R/inducible RGS4, carbachol calcium flux Fluo4; stronger effect = lower value; B-score at 10 µM; 310,000 compounds, 0.92% hits; AID 463111;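 active = B-score of the integrated calcium signal more than 4 SD below the library mean, with starting fluorescence not abnormally high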;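 also: negative B-score means reduced calcium response which marks RGS4 activation or potentiation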
#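 System – HEK293 FlpIn-TREx cells, stable M3R, doxycycline-inducible RGS4 · Reagent – ECmax carbachol challenge · Times – compound preincubation 20 min at room temperature before agonist · Technique – Fluo4 fluorescence kinetic imaging of calcium · Measure – B score of integrated Fluo4 ratio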
# The depositor's hits bear a star; i = inactive; . = no result shown. This is a sample that favours compounds with a hit; in the whole collection about 4.7% have one here.
SMILES,MrgX1 allo act,RGS4 inh,MrgX1 antagonist,Cl transport mod,MrgX1 agonist,RGS4 act
O=C1Nc2ccccc2N(O)N1c1ccc(Cl)cc1,i,i,i,0.0032,i,i
CC1(C)N=C(N)N=C(N)N1c1ccc(Oc2ccc(Cl)cc2)c(Cl)c1,i,i,i,.,i,-7.5*
COc1cccc(C(C(=O)NC(C)(C)C)N(CCc2ccccc2)C(=O)CCC(=O)Nc2cc(C)on2)c1OC (centres undefined),i,i,i,.,i,i
COc1ccccc1N(CC(=O)NCCSCc1cccc(C)c1)S(=O)(=O)c1ccccc1,i,i,i,.,i,-8.6*
O=[N+]([O-])c1ccc(/C=N/NC(=S)Nc2ccccc2F)o1,i,i,i,28*,i,i
CCN(C(=O)COC(=O)CCS(=O)(=O)c1ccc(C)cc1)C1CCS(=O)(=O)C1 (centres undefined),i,i,i,.,i,i
CN(CCCC1CCCC1)C(=O)CC1C(=O)NCCN1Cc1cccc(F)c1F (centres undefined),i,i,i,.,i,i
CCOc1ccccc1CN1CCNC(=O)C1CC(=O)N(C)Cc1cnccn1 (centres undefined),i,i,i,.,i,i
COc1ccc(CNC(=O)[C@H](C)NC(=O)C2CCN(S(=O)(=O)c3ccc(F)cc3)CC2)cc1,i,i,i,.,i,i
COc1ccc(NC(=O)CSc2nc3scc(C)c3c(=O)[nH]2)cc1,i,i,i,.,i,i
COc1ccc(/C=C2/C(=N)N3N=C(CC(=O)N4CCCC4)SC3=NC2=O)cc1,i,i,i,.,35*,i
S=c1nc(C2CCCCC2)[nH]c2ccccc12,i,i,i,86*,i,i
CC1CCCC(C)N1C(=O)COC(=O)Cc1ccc(Cl)cc1 (centres undefined),i,i,i,.,i,i
CCCCN1C(=O)C(NC(C)=O)c2cc(Br)ccc21 (centres undefined),i,i,i,.,i,i
COc1ccc2c(c1)C(=O)N1[C@H]3c4cc(Br)ccc4OC[C@@H]3[C@H](c3ccccc3)[C@]1(C)C(=O)N2,i,.,i,.,i,.
Cc1sc2ncnc(NCC(c3ccccc3)N(C)C)c2c1C (centres undefined),i,i,i,.,i,-7.5*
Cc1cccc(CN2CCCC(C(=O)Nc3ccc(-c4cscn4)cc3)C2)c1 (centres undefined),i,i,i,.,i,-7.3*
Cc1cc(Br)ccc1NC(=O)C1CCN(C(=O)c2ccco2)CC1,i,i,i,.,i,i
CC(Oc1ccc(Cl)cc1)C(=O)NNC(=S)NC(=O)c1ccco1 (centres undefined),i,i,i,26*,90*,i
CN(Cc1ccc(F)cc1)C(=O)c1sccc1-c1ccccc1,i,i,i,.,i,-7.2*
Cc1ccc(S(=O)(=O)N2CCCOC2CNC(=O)C(=O)NCCN2CCOCC2)cc1 (centres undefined),i,i,i,.,i,i
CC(C)OC(=O)n1c(=S)oc2ccccc21,i,i,i,-0.87,i,i
N#C/C(=C/c1ccc(N2CCOCC2)o1)c1ccc(Br)cc1,i,i,i,-1.2,39*,i
C=CCOc1ccc(/C=C2\SC(=Nc3cccnc3)NC2=O)cc1,i,i,-4.9*,-1.3,i,i
O=C(Nc1nc(=S)ss1)c1ccc(Cl)cc1Cl,i,i,i,5*,i,i
COc1ccc(C2=CC(=O)CC(c3ccc(F)cc3)C2)cn1 (centres undefined),10*,i,i,.,i,i
C#CCOCCOCCOCCNc1nc(N2CCN(C(=O)CCCCCCCCCCNC(=O)[C@H](CCCN=C(N)N)n3cc(C[C@@H](C)CC)nn3)CC2)nc(N2CCN(C(=O)CCCCCCCCCCNC(=O)[C@@H]([C@H](C)CC)n3cc(CCCCCN)nn3)CC2)n1,i,.,i,.,51*,.
CCCn1c(/N=C/c2ccccc2O)nc2ccccc21,i,i,i,-1.5,i,i
